From article PMC5939375 (Biochemistry, 2016)
Entries after “also recorded” stand apart in the source; their conditions may differ.

How the values were obtained:
WT FDTS [1] = target: T1, WT FDTS (Thermotoga maritima, UniProt Q9WYT0); assay: Spectrophotometric titration of oxidized WT FDTS with ligand; format: binding
R90A FDTS [2] = target: T2, R90A FDTS (Thermotoga maritima, UniProt Q9WYT0, R90A); assay: Spectrophotometric titration of R90A FDTS with ligand; format: binding
R174A FDTS [3] = target: T3, R174A FDTS (Thermotoga maritima, UniProt Q9WYT0, R174A); assay: Spectrophotometric titration of R174A FDTS with ligand; format: binding
T3 sequence (Q9WYT0 whole entry R174A): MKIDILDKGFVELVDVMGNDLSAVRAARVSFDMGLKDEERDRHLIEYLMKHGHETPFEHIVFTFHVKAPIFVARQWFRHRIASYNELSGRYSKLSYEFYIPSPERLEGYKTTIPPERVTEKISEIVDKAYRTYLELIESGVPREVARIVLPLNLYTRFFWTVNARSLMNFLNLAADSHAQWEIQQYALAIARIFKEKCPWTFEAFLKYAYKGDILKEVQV

WT FDTS [4] = target: T1, WT FDTS
[5] = cited from earlier work
R90A FDTS [6] = target: T2, R90A FDTS; details: R90A variant; oxidative half-reaction with dUMP and CH2THF; cited from earlier work
R174A FDTS [7] = target: T3, R174A FDTS; details: R174A variant; oxidative half-reaction with dUMP and CH2THF; cited from earlier work
reduced WT FDTS [8] = target: T4, reduced WT FDTS (Thermotoga maritima, UniProt Q9WYT0); assay: Reactivity of dUMP analogs with reduced FDTS in the presence of CH2THF; format: biochemical; details: anaerobic, 0.1 M Tris-HCl pH 8 at 25 °C; 200 μM CH2THF; 10 mM dU or 200 μM dUMS; over four hours
T4 sequence (Q9WYT0 1-220): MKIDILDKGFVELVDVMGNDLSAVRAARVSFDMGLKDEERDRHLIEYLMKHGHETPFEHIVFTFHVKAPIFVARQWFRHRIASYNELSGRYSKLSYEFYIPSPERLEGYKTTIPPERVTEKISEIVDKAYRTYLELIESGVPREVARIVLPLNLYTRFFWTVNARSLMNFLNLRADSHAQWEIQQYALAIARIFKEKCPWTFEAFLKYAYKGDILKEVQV
Summary of the method: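 Recombinant T. maritima WT enzyme, purified, converted to apo-protein with concentrated NaCl, and reconstituted with exogenous FAD after desalting. Run in anaerobic cuvettes in 0.1 M Tris-HCl, pH 8, 25 °C. To reduced enzyme, CH2THF (200 μM final) was added first, then test compound (final concentration as listed). Flavin spectra were followed by scanning spectrophotometry. The mixture was afterwards analysed by HPLC for 2′-deoxythymidine-5′-monosulfate.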

reduced WT FDTS [9] = target: T4, reduced WT FDTS; details: cited from earlier work

T2 sequence (Q9WYT0 whole entry R90A): as the sequence (Q9WYT0 whole entry R174A) above, with R90A, A174R counted along it

## O=c1ccn([C@H]2C[C@H](O)[C@@H](COP(=O)(O)O)O2)c(=O)[nH]1 [dUMP, 2′-deoxyuridine-5′-monophosphate]
WT FDTS [1]; Kd, WT FDTS, 0.1 M Tris-HCl, pH 8 at 25 °C, estimate from fitting to Eq. 1
  Kd: ~0.03 µM
R90A FDTS [2]
  Kd: 14 ± 2 µM
R90A FDTS [2]; dUMP binding to R90A FDTS vs WT
  loss of binding energy: ~ 4.0 kcal/mol
R174A FDTS [3]
  Kd: 109 ± 6 µM
R174A FDTS [3]; dUMP binding to R174A FDTS vs WT
  loss of binding energy: ~ 5.4 kcal/mol
WT FDTS [4]; bound to WT FDTS, by the interaction of R174
  pKa of N3 of dUMP bound to FDTS: below 8
WT FDTS [4]; fully ionized at pH 8
  stabilization of the N3 anion of bound dUMP by R174: at least 2.8 kcal mol^−1
[5]; aqueous solution
  pKa for N3 of dUMP: 9.3
[5]; phosphate oxygen, reference not given
  pKa of anionic phosphate oxygen of dUMP: about 7
R90A FDTS [6]
  rate constant for flavin oxidation, fold smaller than wild-type FDTS: 8 fold
R174A FDTS [7]
  rate constant for flavin oxidation, fold smaller than wild-type FDTS: 3000 fold

## O=c1ccn([C@H]2C[C@H](O)[C@@H](CO)O2)c(=O)[nH]1 [dU, 2′-Deoxyuridine]
WT FDTS [1]; dU binding to WT FDTS vs dUMP
  loss of binding energy: ~ 5.2 kcal/mol
Reduced WT FDTS [8]
  oxidation of reduced FDTS flavin in the presence of CH2THF: failed to oxidize reduced WT FDTS; also recorded: neither dU nor dUMS cause oxidation of the reduced flavin; also recorded: No oxidation of the flavin occurred

## O=c1ccn([C@H]2C[C@H](O)[C@@H](COS(=O)(=O)O)O2)c(=O)[nH]1 [dUMS, 2′-deoxyuridine-5′-monosulfate]
Reduced WT FDTS [8]
  oxidation of reduced FDTS flavin in the presence of CH2THF: unable to oxidize reduced FDTS; also recorded: failed to oxidize reduced FDTS; also recorded: neither dU nor dUMS cause oxidation of the reduced flavin; also recorded: No oxidation of the flavin occurred

## O=c1[nH]c(=O)n([C@H]2C[C@H](O)[C@@H](COP(=O)(O)O)O2)cc1F [5F-dUMP, 5-fluoro-2′-deoxyuridine-5′-monophosphate]
Reduced WT FDTS [9]
  oxidation of reduced FDTS in the presence of CH2THF: cannot oxidize reduced FDTS
